Measured values: ChEMBL document CHEMBL4270615, “Design, synthesis and biological evaluation of novel thiazolidinedione derivatives as irreversible allosteric IKK-β modulators” (Eur J Med Chem, 2018)
The source made the active and inactive calls. The calls are words filed in the database; no cut-off is given here.

How the values were obtained:
[1] = biological target: T1, Inhibitor of nuclear factor kappa-B kinase subunit beta (Homo sapiens) (UniProt O14920); assay: Inhibition of IKKbeta (unknown origin) at 10 uM using IkappaBalpha-derived 5FAMGRHDSGLDSMK-NH2 as substrate preincubated for 10 mins followed by substrate addition measured after 2 hrs by IMAP based TR-FRET assay relative to control
T1 sequence (whole entry): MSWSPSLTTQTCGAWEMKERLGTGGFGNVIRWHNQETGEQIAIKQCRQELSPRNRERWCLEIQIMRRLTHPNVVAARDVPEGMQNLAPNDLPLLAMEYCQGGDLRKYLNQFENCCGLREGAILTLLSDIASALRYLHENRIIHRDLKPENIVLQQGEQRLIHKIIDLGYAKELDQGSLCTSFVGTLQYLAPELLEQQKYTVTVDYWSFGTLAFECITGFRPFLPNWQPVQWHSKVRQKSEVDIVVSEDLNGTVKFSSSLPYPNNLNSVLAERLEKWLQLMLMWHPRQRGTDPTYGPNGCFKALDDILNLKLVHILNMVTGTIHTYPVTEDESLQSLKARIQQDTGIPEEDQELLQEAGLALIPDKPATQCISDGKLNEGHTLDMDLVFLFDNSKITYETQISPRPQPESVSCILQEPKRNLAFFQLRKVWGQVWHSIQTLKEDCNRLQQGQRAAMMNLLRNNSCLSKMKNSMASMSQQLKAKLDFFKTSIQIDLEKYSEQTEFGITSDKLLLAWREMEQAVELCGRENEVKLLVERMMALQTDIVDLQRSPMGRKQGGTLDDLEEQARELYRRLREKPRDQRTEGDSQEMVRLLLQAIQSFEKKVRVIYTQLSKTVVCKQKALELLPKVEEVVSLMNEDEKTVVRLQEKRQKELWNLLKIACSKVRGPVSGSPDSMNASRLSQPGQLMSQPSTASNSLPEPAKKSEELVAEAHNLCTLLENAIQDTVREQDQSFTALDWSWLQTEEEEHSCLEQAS
Summary of the method: (§1)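 Recombinant IKK2 at 0.5 µg/mL in 10 mM Tris-HCl pH 7.2, 10 mM MgCl2, 0.05% NaN3, 1 mM DTT, 0.01% Tween-20. Compound preincubated with enzyme for 10 min, then 1 μM 5-FAM IκBα peptide and 3 μM ATP added; reaction at room temperature for 2 h. IMAP binding reagent (1:600) plus terbium donor (1:400) added 15 h before the TR-FRET read. Percent inhibition measured at 10 µM.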

[2] = biological target: T2, Inhibitor of nuclear factor kappa-B kinase subunit beta (Homo sapiens, UniProt O14920); assay: Inhibition of IKKbeta (unknown origin) using IkappaBalpha-derived 5FAMGRHDSGLDSMK-NH2 as substrate preincubated for 10 mins followed by substrate addition measured after 2 hrs by IMAP based TR-FRET assay; summary of the method: as §1
T2 sequence (O14920 whole entry): T1 sequence (whole entry)

[3] = biological target: hERG (KCNH2) (Homo sapiens, UniProt Q12809); assay: Inhibition of human ERG expressed in CHOK1 cells assessed as reduction in tail current at 100 uM and -80 holding potential after 100 to 200 secs by whole cell automated patch-clamp electrophysiology assay relative to control; assay type: ADME, cell-based; conditions: CHO-K1 cells expressing human ERG
Chain of hERG (KCNH2) (Q12809 whole entry, the tested form may be a part): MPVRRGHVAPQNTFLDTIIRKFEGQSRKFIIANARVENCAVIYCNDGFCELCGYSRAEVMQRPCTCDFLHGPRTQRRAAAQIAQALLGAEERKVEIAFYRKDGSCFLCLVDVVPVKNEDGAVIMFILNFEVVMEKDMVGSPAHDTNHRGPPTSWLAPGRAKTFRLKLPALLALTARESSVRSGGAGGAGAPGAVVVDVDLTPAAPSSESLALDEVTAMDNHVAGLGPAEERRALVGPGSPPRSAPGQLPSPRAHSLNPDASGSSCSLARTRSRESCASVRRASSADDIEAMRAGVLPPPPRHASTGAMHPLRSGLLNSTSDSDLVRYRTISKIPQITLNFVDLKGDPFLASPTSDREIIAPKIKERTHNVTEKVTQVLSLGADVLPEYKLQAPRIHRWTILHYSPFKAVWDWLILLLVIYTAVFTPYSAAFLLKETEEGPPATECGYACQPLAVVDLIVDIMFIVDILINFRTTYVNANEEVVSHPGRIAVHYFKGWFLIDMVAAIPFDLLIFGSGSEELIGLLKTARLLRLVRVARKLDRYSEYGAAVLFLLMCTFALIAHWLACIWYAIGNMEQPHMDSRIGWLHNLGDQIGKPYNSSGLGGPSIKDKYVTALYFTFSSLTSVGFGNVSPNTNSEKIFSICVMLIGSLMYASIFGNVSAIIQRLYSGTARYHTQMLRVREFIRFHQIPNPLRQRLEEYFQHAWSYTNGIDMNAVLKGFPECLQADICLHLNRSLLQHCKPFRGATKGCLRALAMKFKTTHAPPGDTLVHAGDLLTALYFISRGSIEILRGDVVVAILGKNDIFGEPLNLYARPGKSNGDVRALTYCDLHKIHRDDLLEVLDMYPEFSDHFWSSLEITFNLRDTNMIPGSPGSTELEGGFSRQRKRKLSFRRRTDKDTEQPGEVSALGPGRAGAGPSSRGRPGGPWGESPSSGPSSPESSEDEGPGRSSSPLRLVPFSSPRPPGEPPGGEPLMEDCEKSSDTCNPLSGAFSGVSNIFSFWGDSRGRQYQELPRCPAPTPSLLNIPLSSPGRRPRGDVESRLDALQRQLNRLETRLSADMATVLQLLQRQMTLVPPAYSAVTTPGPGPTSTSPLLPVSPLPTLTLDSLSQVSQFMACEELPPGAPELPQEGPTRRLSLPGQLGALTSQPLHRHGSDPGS
Summary of the method: (§2)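 CHO-K1 Tet-On hERG cells, with expression induced by doxycycline 5 μg/ml, recorded 20–32 h after induction. Whole-cell automated patch clamp used intracellular solution of 50 KCl, 60 KF, 10 NaCl, 2 MgCl2, 20 EGTA, 10 HEPES pH 7.2 (mM) and extracellular solution of 140 NaCl, 4 KCl, 2 CaCl2, 1 MgCl2, 5 glucose, 10 HEPES pH 7.4. Compound perfused for 100–200 s until tail-current block reached equilibrium. Percent inhibition taken at 100 μM.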

[4] = biological target: Voltage-gated inwardly rectifying potassium channel KCNH2 (Homo sapiens, UniProt Q12809); assay: Inhibition of human ERG expressed in CHOK1 cells assessed as reduction in tail current at -80 holding potential after 100 to 200 secs by whole cell automated patch-clamp electrophysiology assay; assay type: ADME, cell-based; summary of the method: as §2
Chain of Voltage-gated inwardly rectifying potassium channel KCNH2 (Q12809 whole entry): as the sequence (Q12809 whole entry, the tested form may be a part) above

[5] = tested on: hERG (KCNH2) versus IKKbeta; assay: Safety index, ratio of compound IC50 for human ERG expressed in CHOK1 cells to IC50 for IKKbeta (unknown origin); assay type: toxicity, cell-based; conditions: CHO-K1 cells expressing human ERG, read-out: Ratio IC50
Summary of the method: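 Safety index calculated as hERG IC50 divided by IKK-β IC50.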

[6] = Cytotoxicity against LPS-treated mouse RAW264.7 cells assessed as decrease in cell viability after 24 hrs by MTT assay; assay type: cell-based; conditions: LPS-treated RAW264.7 cells
Summary of the method: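 RAW 264.7 cells seeded at 1×10^5 cells/mL, grown overnight, then exposed to samples for 24 h, with or without 1 μg/ml LPS. MTT added from a 5 mg/mL PBS stock for 4 h at 37 °C. Formazan dissolved in DMSO and absorbance read at 540 nm. IC80 is the concentration lowering viability to 80% in the presence of LPS.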

[7] = tested on: RAW264.7; assay: Antiinflammatory activity against mouse RAW264.7 cells assessed as inhibition of LPS-induced PGE2 production incubated for 1 hr followed by LPS addition measured after 24 hrs by ELISA; assay type: functional, cell-based
Summary of the method: (§3)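 RAW 264.7 macrophages (DMEM, 10% FBS, penicillin/streptomycin, 37 °C, 5% CO2) plated at 2×10^5 cells/mL and left overnight. Compounds at 1.5, 3 and 6 μM, or NS-398 as positive control, given for 1 h, then LPS (10 ng/mL) for 24 h. PGE2 and TNF-α in diluted culture medium quantified by ELISA. IC50 is the concentration halving the produced mediator.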

[8] = tested on: RAW264.7; assay: Antiinflammatory activity against mouse RAW264.7 cells assessed as inhibition of LPS-induced TNFalpha production incubated for 1 hr followed by LPS addition measured after 24 hrs by ELISA; assay type: functional, cell-based; summary of the method: as §3
[9] = biological target: T2, Inhibitor of nuclear factor kappa-B kinase subunit beta; assay: Inhibition of human IKKbeta using IKKtide as substrate after 20 mins by [gamma-33P]-ATP based radiometric assay
[10] = biological target: T1, Inhibitor of nuclear factor kappa-B kinase subunit beta (Homo sapiens); assay: Irreversible inhibition of IKKbeta (unknown origin) at 0.001 to 30 uM using IkappaBalpha-derived 5FAMGRHDSGLDSMK-NH2 as substrate measured up to 60 mins
Summary of the method: (§4)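 Same IKK2 IMAP TR-FRET system (0.5 µg/mL enzyme, 1 μM peptide, 3 μM ATP, room temperature). Ten concentrations, 0.001–30 μM, with reactions run for 0, 20, 40 or 60 min instead of 2 h. Dose–response curves fitted at each time point. Kobs obtained from ln(% activity remaining) against time, then regressed nonlinearly against concentration.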

[11] = biological target: T2, Inhibitor of nuclear factor kappa-B kinase subunit beta; assay: Irreversible inhibition of IKKbeta (unknown origin) using IkappaBalpha-derived 5FAMGRHDSGLDSMK-NH2 as substrate measured immediately; summary of the method: as §4
[12] = biological target: T2, Inhibitor of nuclear factor kappa-B kinase subunit beta; assay: Irreversible inhibition of IKKbeta (unknown origin) using IkappaBalpha-derived 5FAMGRHDSGLDSMK-NH2 as substrate measured after 20 mins; summary of the method: as §4
[13] = biological target: T2, Inhibitor of nuclear factor kappa-B kinase subunit beta; assay: Irreversible inhibition of IKKbeta (unknown origin) using IkappaBalpha-derived 5FAMGRHDSGLDSMK-NH2 as substrate measured after 40 mins; summary of the method: as §4
[14] = biological target: T2, Inhibitor of nuclear factor kappa-B kinase subunit beta; assay: Irreversible inhibition of IKKbeta (unknown origin) using IkappaBalpha-derived 5FAMGRHDSGLDSMK-NH2 as substrate measured after 60 mins; summary of the method: as §4

## O=C1S/C(=C\c2ccc(Oc3ccc(F)cc3)cc2)C(=O)N1c1ccc(OCCCCN2CCN(CC3CC3)CC2)cc1
[1]
  inhibition: 85.7%
[2]
  IC50: 1.7 µM
[3]
  inhibition at 100 µM: 99.5%
[4]
  IC50: 3.4 µM
[5]
  selectivity ratio: 2

## O=C(C1CC1)N1CCN(CCCCOc2ccc(N3C(=O)S/C(=C\c4ccc(Oc5ccc(Br)cc5)cc4)C3=O)cc2)CC1
[1]
  inhibition: 52.4%
[2]
  IC50: 8.6 µM
[3]
  inhibition at 100 µM: 17.1%

## COCCCN1CCN(CCCCOc2ccc(N3C(=O)S/C(=C\c4ccc(Oc5ccc(Br)cc5)cc4)C3=O)cc2)CC1
[1]
  inhibition: 0%

## COCCCN1CCN(CCCCOc2ccc(N3C(=O)S/C(=C\c4ccc(Oc5ccc(F)cc5)cc4)C3=O)cc2)CC1
[1]
  inhibition: 0.7%

## COCCN1CCN(CCCCOc2ccc(N3C(=O)S/C(=C\c4ccc(Oc5ccc(F)cc5)cc4)C3=O)cc2)CC1
[1]
  inhibition: 1.6%

## O=C1S/C(=C\c2ccc(Oc3ccc(Br)cc3)cc2)C(=O)N1c1ccc(OCCCCN2CCN(CC3CC3)CC2)cc1
[1]
  inhibition: 60.8%
[2]
  IC50: 7.9 µM
[3]
  inhibition at 100 µM: 66.5%
[4]
  IC50: 27.5 µM
[5]
  selectivity ratio: 3.5

## CS(=O)(=O)N1CCN(CCCCOc2ccc(N3C(=O)S/C(=C\c4ccc(Oc5ccc(Br)cc5)cc4)C3=O)cc2)CC1
[1]
  inhibition: 3.3%

## O=C(C1CC1)N1CCN(CCCCOc2ccc(N3C(=O)S/C(=C\c4ccc(Oc5ccc([N+](=O)[O-])cc5)cc4)C3=O)cc2)CC1
[1]
  inhibition: 21.7%

## O=C(C1CC1)N1CCN(CCCCOc2ccc(N3C(=O)S/C(=C\c4ccc(Oc5ccc(F)cc5)cc4)C3=O)cc2)CC1
[1]
  inhibition: 21.2%

## O=C(C1CC1)N1CCN(CCCCOc2ccc(N3C(=O)S/C(=C\c4ccc(Oc5ccc(Cl)cc5)cc4)C3=O)cc2)CC1
[1]
  inhibition: 17%

## CS(=O)(=O)N1CCN(CCCCOc2ccc(N3C(=O)S/C(=C\c4ccc(Oc5ccc(Cl)cc5)cc4)C3=O)cc2)CC1
[1]
  inhibition: 0.8%

## COCCN1CCN(CCCCOc2ccc(N3C(=O)S/C(=C\c4ccc(Oc5ccc(Br)cc5)cc4)C3=O)cc2)CC1
[1]
  inhibition: 0%

## O=C1S/C(=C\c2ccc(N3CCOCC3)c(Cl)c2)C(=O)N1c1ccc(OCCCCCN2CCN(CC3CC3)CC2)cc1
[6]
  IC80 at 24 h: < 1.5 µM
[1]
  inhibition: 92.1%
[2]
  IC50: 0.9 µM
[7]
  Activity: Dose-dependent effect
  IC50: > 6 µM

## COCCCN1CCN(CCCCOc2ccc(N3C(=O)S/C(=C\c4ccc(Oc5ccc(Cl)cc5)cc4)C3=O)cc2)CC1
[1]
  inhibition: 1.6%

## COCCN1CCN(CCCCOc2ccc(N3C(=O)S/C(=C\c4ccc(Oc5ccc([N+](=O)[O-])cc5)cc4)C3=O)cc2)CC1
[1]
  inhibition: 9.3%

## O=C1S/C(=C\c2ccc(Oc3ccc([N+](=O)[O-])cc3)cc2)C(=O)N1c1ccc(OCCCCN2CCN(CC3CC3)CC2)cc1
[6]
  IC80 at 24 h: > 6 µM
[1]
  inhibition: 85.6%
[2]
  IC50: 1.5 µM
[7]
  Activity: Dose-dependent effect
  IC50: > 6 µM
[8]
  IC50: 3.41 µM
[3]
  inhibition at 100 µM: 61.2%
[4]
  IC50: 55.3 µM
[5]
  selectivity ratio: 36.9

## O=C1N/C(=N\c2ccc(O)cc2)S/C1=C\c1cc2ccccc2[nH]1
[9]
  IC50: 97.4 µM

## COCCCN1CCN(CCCCOc2ccc(N3C(=O)S/C(=C\c4ccc(Oc5ccc([N+](=O)[O-])cc5)cc4)C3=O)cc2)CC1
[1]
  inhibition: 9.4%

## COCCN1CCN(CCCCOc2ccc(N3C(=O)S/C(=C\c4ccc(Oc5ccc(Cl)cc5)cc4)C3=O)cc2)CC1
[1]
  inhibition: 1.7%

## O=C1S/C(=C\c2ccc(Oc3ccc(Cl)cc3)cc2)C(=O)N1c1ccc(OCCCCN2CCN(CC3CC3)CC2)cc1
[1]
  inhibition: 37.5%

## O=C1S/C(=C\c2ccc(Oc3ccc(F)cc3)cc2)C(=O)N1c1ccc(OCCCN2CCN(CC3CC3)CC2)cc1
[1]
  inhibition: 88.8%
[2]
  IC50: 1.4 µM

## CS(=O)(=O)N1CCN(CCCCOc2ccc(N3C(=O)S/C(=C\c4ccc(Oc5ccc([N+](=O)[O-])cc5)cc4)C3=O)cc2)CC1
[1]
  inhibition: 0%

## O=C1S/C(=C\c2ccc(N3CCOCC3)c(Cl)c2)C(=O)N1c1ccc(OCCCN2CCN(CC3CC3)CC2)cc1
[6]
  IC80 at 24 h: 2.67 µM
[1]
  inhibition: 90.7%
[2]
  IC50: 0.7 µM
[10]
  inhibition: Active
[11]
  IC50: 0.372 µM
[12]
  IC50: 0.288 µM
[13]
  IC50: 0.251 µM
[14]
  IC50: 0.252 µM
[8]
  IC50: > 6 µM

## O=C1S/C(=C\c2ccc(Oc3ccc(F)cc3)cc2)C(=O)N1c1ccc(OCCCCCN2CCN(CC3CC3)CC2)cc1
[6]
  IC80 at 24 h: > 6 µM
[1]
  inhibition: 92.8%
[2]
  IC50: 0.4 µM
[10]
  inhibition: Active
[11]
  IC50: 1.1 µM
[12]
  IC50: 0.34 µM
[13]
  IC50: 0.299 µM
[14]
  IC50: 0.24 µM
[7]
  Activity: Dose-dependent effect
  IC50: > 6 µM
[8]
  IC50: 1.67 µM

## CS(=O)(=O)N1CCN(CCCCOc2ccc(N3C(=O)S/C(=C\c4ccc(Oc5ccc(F)cc5)cc4)C3=O)cc2)CC1
[1]
  inhibition: 2.7%

## Nc1nc(N)nc(-c2ccc(Oc3ccccc3N)cc2)n1
[9]
  IC50: 7.8 µM
